According to ChEMBL document CHEMBL2021842, “COMPARE analysis of the toxicity of an iminoquinone derivative of the imidazo[5,4-f]benzimidazoles with NAD(P)H:quinone oxidoreductase 1 (NQO1) activity and computational docking of quinones as NQO1 substrates” (Bioorg Med Chem, 2012):

Legend:
[1] = test system: 786-0; assay: Growth inhibition of human 786-0 cells assessed as cell growth at 10 uM relative to untreated control; format: functional; conditions: read-out: Activity
In short: (§1)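 NCI DTP 60-cell-line screen, first stage: a single 10 µM dose of compound given to the human tumour panel. Result reported as percent growth relative to control, on a mean growth graph.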

[2] = test system: SK-MEL-5; assay: Growth inhibition of human SK-MEL-5 cells assessed as cell growth at 10 uM relative to untreated control; format: functional; conditions: read-out: Activity
In short: (§2)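 First stage of the NCI DTP 60 human tumour cell-line screen. Cells were exposed to a single dose of 10 µM. Output is reported as growth % relative to control.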

[3] = test system: U-251; assay: Growth inhibition of human U251 cells assessed as cell growth at 10 uM relative to untreated control; format: functional; conditions: read-out: Activity
In short: (§3)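 This is the first stage of the NCI DTP 60-human-tumour-cell-line screen, covering nine tissue types. Cells receive a single dose of the test compound, and the output is reported as mean growth %.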

[4] = test system: MOLT-4; assay: Growth inhibition of human MOLT4 cells assessed as cell growth at 10 uM relative to untreated control; format: functional; conditions: read-out: Activity; in short: as §2
[5] = test system: NCI-H460; assay: Growth inhibition of human NCI-H460 cells assessed as cell growth at 10 uM relative to untreated control; format: functional; conditions: read-out: Activity; in short: as §2
[6] = test system: ACHN; assay: Growth inhibition of human ACHN cells assessed as cell growth at 10 uM relative to untreated control; format: functional; conditions: read-out: Activity; in short: as §1
[7] = test system: SK-MEL-2; assay: Growth inhibition of human SK-MEL-2 cells assessed as cell growth at 10 uM relative to untreated control; format: functional; conditions: read-out: Activity; in short: as §2
[8] = test system: PC-3; assay: Growth inhibition of human PC3 cells assessed as cell growth at 10 uM relative to untreated control; format: functional; conditions: read-out: Activity; in short: as §2
[9] = Cytotoxicity against human GM00637 cells assessed as reduction in mean cell viability after 72 hrs by MTT assay; format: cell-based; conditions: GM00637, 72 h
In short: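 SV40-transformed normal skin fibroblasts (GM00637) in MEM Eagle–Earle BSS with 15% heat-inactivated FBS, 2 mM L-glutamine, 2× amino acids and vitamins. Seeded at 10,000 cells/well and left 24 h to adhere. Ethanol-delivered compound (1% final) for 72 h at 37 °C, 5% CO₂. MTT formazan in DMSO read at 550/690 nm. Viability relative to vehicle; IC₅₀ by nonlinear regression.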

[10] = test system: SF-539; assay: Growth inhibition of human SF539 cells assessed as cell growth at 10 uM relative to untreated control; format: functional; conditions: read-out: Activity; in short: as §2
[11] = test system: MDA-MB-468; assay: Growth inhibition of human MDA-MB-468 cells assessed as cell growth at 10 uM relative to untreated control; format: functional; conditions: read-out: Activity; in short: as §2
[12] = test system: NCI-H226; assay: Growth inhibition of human NCI-H226 cells assessed as cell growth at 10 uM relative to untreated control; format: functional; conditions: read-out: Activity; in short: as §2
[13] = test system: DU-145; assay: Cytotoxicity against human DU145 cells assessed as reduction in mean cell viability after 72 hrs by MTT assay; format: functional, cell-based; conditions: DU-145, 72 h
In short: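 DU-145 prostate cells in RPMI-1640 with 10% heat-inactivated FBS, penicillin–streptomycin and 2 mM L-glutamine. Seeded at 2000 cells/well and left 24 h to adhere. Compound added in ethanol (1% final) for 72 h at 37 °C, 5% CO₂, with ethanol-only controls. Formazan dissolved in DMSO and read at 550 nm (690 nm reference). IC₅₀ derived by nonlinear regression of viability versus vehicle.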

[14] = test system: TK-10; assay: Growth inhibition of human TK10 cells assessed as cell growth at 10 uM relative to untreated control; format: functional; conditions: read-out: Activity; in short: as §3
[15] = test system: MDA-MB-231; assay: Growth inhibition of human MDA-MB-231 cells assessed as cell growth at 10 uM relative to untreated control; format: functional; conditions: read-out: Activity; in short: as §2
[16] = test system: UACC-257; assay: Growth inhibition of human UACC257 cells assessed as cell growth at 10 uM relative to untreated control; format: functional; conditions: read-out: Activity; in short: as §3
[17] = test system: HeLa; assay: Cytotoxicity against human HeLa cells assessed as reduction in mean cell viability after 72 hrs by MTT assay; format: functional, cell-based
In short: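 HeLa-CCL-2 cells in DMEM with 10% heat-inactivated FBS, 2 mM L-glutamine and nonessential amino acids. Plated at 1000 cells/well with 24 h adherence. Treated in ethanol (1% final) for 72 h at 37 °C under 5% CO₂, with ethanol controls. Absorbance of DMSO-dissolved formazan at 550 nm, 690 nm reference. IC₅₀ by nonlinear regression of percent viability.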

[18] = test system: CAKI-1; assay: Growth inhibition of human Caki1 cells assessed as cell growth at 10 uM relative to untreated control; format: functional; conditions: read-out: Activity; in short: as §1
[19] = test system: SK-MEL-28; assay: Growth inhibition of human SK-MEL-28 cells assessed as cell growth at 10 uM relative to untreated control; format: functional; conditions: read-out: Activity; in short: as §2
[20] = test system: NCI/ADR-RES; assay: Growth inhibition of human NCI/ADR-RES cells assessed as cell growth at 10 uM relative to untreated control; format: functional; conditions: read-out: Activity; in short: as §2
[21] = test system: SNB-19; assay: Growth inhibition of human SNB19 cells assessed as cell growth at 10 uM relative to untreated control; format: functional; conditions: read-out: Activity; in short: as §3
[22] = test system: SN12C; assay: Growth inhibition of human SN12C cells assessed as cell growth at 10 uM relative to untreated control; format: functional; conditions: read-out: Activity; in short: as §3
[23] = test system: EKVX; assay: Growth inhibition of human EKVX cells assessed as cell growth at 10 uM relative to untreated control; format: functional; conditions: read-out: Activity; in short: as §1
[24] = test system: SW-620; assay: Growth inhibition of human SW620 cells assessed as cell growth at 10 uM relative to untreated control; format: functional; conditions: read-out: Activity; in short: as §3
[25] = test system: COLO 205; assay: Growth inhibition of human COLO205 cells assessed as cell growth at 10 uM relative to untreated control; format: functional; conditions: read-out: Activity; in short: as §1
[26] = test system: SNB-75; assay: Growth inhibition of human SNB75 cells assessed as cell growth at 10 uM relative to untreated control; format: functional; conditions: read-out: Activity; in short: as §3
[27] = test system: OVCAR-8; assay: Growth inhibition of human OVCAR8 cells assessed as cell growth at 10 uM relative to untreated control; format: functional; conditions: read-out: Activity; in short: as §2
[28] = test system: K562; assay: Growth inhibition of human K562 cells assessed as cell growth at 10 uM relative to untreated control; format: functional; conditions: read-out: Activity; in short: as §1
[29] = test system: OVCAR-5; assay: Growth inhibition of human OVCAR5 cells assessed as cell growth at 10 uM relative to untreated control; format: functional; conditions: read-out: Activity; in short: as §2
[30] = test system: T47D; assay: Growth inhibition of human T47D cells assessed as cell growth at 10 uM relative to untreated control; format: functional; conditions: read-out: Activity; in short: as §3
[31] = test system: SF-268; assay: Growth inhibition of human SF268 cells assessed as cell growth at 10 uM relative to untreated control; format: functional; conditions: read-out: Activity; in short: as §2
[32] = test system: M14; assay: Growth inhibition of human M14 cells assessed as cell growth at 10 uM relative to untreated control; format: functional; conditions: read-out: Activity; in short: as §1
[33] = test system: NCI-H522; assay: Growth inhibition of human NCI-H522 cells assessed as cell growth at 10 uM relative to untreated control; format: functional; conditions: read-out: Activity; in short: as §2
[34] = test system: DU-145; assay: Growth inhibition of human DU145 cells assessed as cell growth at 10 uM relative to untreated control; format: functional; conditions: read-out: Activity; in short: as §1
[35] = test system: SK-OV-3; assay: Growth inhibition of human SKOV3 cells assessed as cell growth at 10 uM relative to untreated control; format: functional; conditions: read-out: Activity; in short: as §2
[36] = test system: CCRF-CEM; assay: Growth inhibition of human CCRF-CEM cells assessed as cell growth at 10 uM relative to untreated control; format: functional; conditions: read-out: Activity; in short: as §1
[37] = test system: MDA-MB-435; assay: Growth inhibition of human MDA-MB-435 cells assessed as cell growth at 10 uM relative to untreated control; format: functional; conditions: read-out: Activity; in short: as §2

N=C1c2nc3n(c2C(=O)c2nc4n(c21)CCCC4)CCCC3
growth at 10 µM [1]: 89%
growth at 10 µM [2]: -98%
growth at 10 µM [3]: 50.6%
growth at 10 µM [4]: 85.4%
growth at 10 µM [5]: 4.62%
growth at 10 µM [6]: 69.4%
growth at 10 µM [7]: 82.7%
growth at 10 µM [8]: 90.5%
IC50 [9]: 3.63 µM
growth at 10 µM [10]: -21.7%
growth at 10 µM [11]: 68.1%
growth at 10 µM [12]: 57.1%
IC50 [13]: 300 nM
growth at 10 µM [14]: 128%
growth at 10 µM [15]: 82.6%
growth at 10 µM [16]: -6.6%
IC50 [17]: 1550 nM
growth at 10 µM [18]: 88.8%
growth at 10 µM [19]: -67.2%
growth at 10 µM [20]: 85.7%
growth at 10 µM [21]: 30%
growth at 10 µM [22]: -86.1%
growth at 10 µM [23]: 95.6%
growth at 10 µM [24]: 23.7%
growth at 10 µM [25]: -88.6%
growth at 10 µM [26]: -97%
growth at 10 µM [27]: 91.5%
growth at 10 µM [28]: 81.4%
growth at 10 µM [29]: -57.8%
growth at 10 µM [30]: 71.9%
growth at 10 µM [31]: 71.3%
growth at 10 µM [32]: -95.6%
growth at 10 µM [33]: 10.5%
growth at 10 µM [34]: -93.9%
growth at 10 µM [35]: 95%
growth at 10 µM [36]: 92.9%
growth at 10 µM [37]: -82.5%

O=C1c2nc3n(c2C(=O)c2nc4n(c21)CCCC4)CCCC3
growth at 10 µM [1]: 111%
growth at 10 µM [2]: 87.6%
growth at 10 µM [3]: 97.5%
growth at 10 µM [4]: 111%
growth at 10 µM [5]: 95%
growth at 10 µM [6]: 99%
growth at 10 µM [7]: 108%
growth at 10 µM [8]: 102%
IC50 [9]: > 5 µM
growth at 10 µM [10]: 121%
growth at 10 µM [11]: 95.6%
growth at 10 µM [12]: 111%
IC50 [13]: 1990 nM
growth at 10 µM [14]: 100%
growth at 10 µM [15]: 96.8%
growth at 10 µM [16]: 96.9%
IC50 [17]: 1670 nM
growth at 10 µM [18]: 90.7%
growth at 10 µM [19]: 118%
growth at 10 µM [20]: 103%
growth at 10 µM [21]: 98.6%
growth at 10 µM [22]: 99.6%
growth at 10 µM [23]: 99.9%
growth at 10 µM [24]: 104%
growth at 10 µM [25]: 116%
growth at 10 µM [26]: 97%
growth at 10 µM [27]: 103%
growth at 10 µM [28]: 107%
growth at 10 µM [29]: 110%
growth at 10 µM [30]: 99.3%
growth at 10 µM [31]: 92.3%
growth at 10 µM [32]: 108%
growth at 10 µM [33]: 92.3%
growth at 10 µM [34]: 101%
growth at 10 µM [35]: 102%
growth at 10 µM [36]: 103%
growth at 10 µM [37]: 105%
